Measurements from ChEMBL document CHEMBL1142517, “Discovery of an orally bioavailable small molecule inhibitor of prosurvival B-cell lymphoma 2 proteins” (J Med Chem, 2008).

Experiments:
[1] = Oral bioavailability in Sprague-Dawley rat at 5 mg/kg; assay type: ADME, organism-based; conditions: in vivo
[2] = AUC in Sprague-Dawley rat at 5 mg/kg, po; assay type: ADME, organism-based; design: dose 5 mg/kg, route oral; conditions: plasma
In short: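 Sprague-Dawley rats, single 5 mg/kg oral dose by gavage in 10% DMSO in PEG-400, n = 3. Heparinized blood taken before dosing and at set times. Plasma proteins precipitated with acetonitrile, then LC-MS/MS against spiked plasma standards with an internal standard. AUC by linear trapezoidal rule.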

[3] = Ratio of AUC for Sprague-Dawley rat at 5 mg/kg, po to EC50 for human NCI-H146 cells in presence of 10% human serum; assay type: functional
In short: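 The cells were treated for 48 h in medium with 10% human serum, and viability was read by CellTiter-Glo luminescence.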

[4] = Cmax in Sprague-Dawley rat at 5 mg/kg, po; assay type: ADME, organism-based; design: dose 5 mg/kg, route oral; conditions: in vivo
In short: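 Rats (Sprague-Dawley) given 5 mg/kg by oral gavage in 10% DMSO/PEG-400, n = 3. Serial heparinized blood samples. Plasma drug level by LC-MS/MS after acetonitrile protein precipitation, quantified by linear regression of peak-area ratio to internal standard. Concentration–time data fitted multiexponentially.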

[5] = Cytotoxicity against human NCI-H146 cells assessed as cell viability after 48 hrs in presence of 10% human serum; assay type: functional, cell-based; conditions: NCI-H146, 48 h
In short: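 NCI-H146 SCLC cells maintained in RPMI 1640 with 10% FBS at 37 °C, 5% CO2. Treated for 48 h in medium with 10% human serum. Viability by CellTiter-Glo luminescence. Values from duplicate runs.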

[6] = target: Apoptosis regulator Bcl-2 (Homo sapiens, UniProt P10415); experiment: Displacement of fluorescein labeled Bax peptide from Bcl2 by fluorescence polarization assay
[7] = Cytotoxicity against IL3-dependent mouse FL5.12 cells overexpressing human Bcl2 assessed as cell viability after 24 hrs by MTS assay in absence of serum; assay type: functional, cell-based; conditions: FL5.12, 24 h
In short: (§1)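 Mouse FL5.12 cells transfected with Bcl-XL or Bcl-2, deprived of IL-3 (no FBS or WEHI-3B conditioned medium) for 2 days. Then moved to serum-free gelatin medium (3.4 mg/mL bovine gelatin) with serially diluted compound for 24 h. Viability by MTS or CellTiter-Glo. Determinations in duplicate.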

[8] = Cytotoxicity against IL3-dependent mouse FL5.12 cells overexpressing human Bcl-XL assessed as cell viability after 24 hrs by MTS assay in absence of serum; assay type: functional, cell-based; conditions: FL5.12, 24 h; in short: as §1
[9] = AUC in Beagle dog at 2.5 mg/kg, iv or po; assay type: ADME, organism-based, Canis lupus familiaris; design: dose 2.5 mg/kg, route oral; conditions: plasma
In short: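 Beagle dogs, single 2.5 mg/kg dose in 10% DMSO in PEG-400, n = 3 per route. Intravenous dose given as a slow cephalic-vein bolus; oral dose by gavage followed by 10 mL water. Plasma by LC-MS/MS. AUC by linear trapezoidal rule.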

[10] = AUC in CD1 mouse at 50 mg/kg, po; assay type: ADME, organism-based; design: dose 50 mg/kg, route oral; conditions: plasma
In short: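 CD-1 mice, single 50 mg/kg oral gavage in 2% DMSO/5% Tween-80/20% propylene glycol/73% D5W, n = 27. Groups of three euthanized by CO2 at set times and blood taken by cardiac puncture. Plasma by LC-MS/MS. AUC by linear trapezoidal rule.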

[11] = AUC in cynomolgus monkey at 2.5 mg/kg, po; assay type: ADME, organism-based, Macaca fascicularis; design: dose 2.5 mg/kg, route oral; conditions: plasma
In short: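 Cynomolgus monkeys, single 2.5 mg/kg oral dose in 10% DMSO in PEG-400 by gastric intubation followed by 5 mL water, n = 3. Serial heparinized plasma assayed by LC-MS/MS. AUC by linear trapezoidal rule.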

[12] = Oral bioavailability in cynomolgus monkey; assay type: ADME, organism-based, Macaca fascicularis; conditions: in vivo
[13] = Oral elimination half life in cynomolgus monkey; assay type: ADME, organism-based, Macaca fascicularis; conditions: in vivo, read-out: beta t1/2 (converted)
[14] = Oral elimination half life in Beagle dog; assay type: ADME, organism-based, Canis lupus familiaris; conditions: in vivo, read-out: beta t1/2 (converted)
[15] = Oral bioavailability in CD1 mouse; assay type: ADME, organism-based; conditions: in vivo
[16] = Oral elimination half life in Sprague-Dawley rat; assay type: ADME, organism-based; conditions: in vivo, read-out: beta t1/2 (converted)
[17] = Oral elimination half life in CD1 mouse; assay type: ADME, organism-based; conditions: in vivo, read-out: beta t1/2 (converted)
[18] = Oral bioavailability in Beagle dog; assay type: ADME, organism-based, Canis lupus familiaris; conditions: in vivo
NCI-H1963 (Homo sapiens) = experiment: Antitumor activity against human NCI-H1963 cells xenografted C.B-17 SCID-bg mouse assessed as inhibition of tumor growth at 100 mg/kg, po daily once for 21 days; conditions: 504 h, read-out: TGI
[19] = Oral bioavailability in Sprague-Dawley rat; assay type: ADME, organism-based; conditions: in vivo

Apoptosis regulator Bcl-2, sequence (P10415 whole entry): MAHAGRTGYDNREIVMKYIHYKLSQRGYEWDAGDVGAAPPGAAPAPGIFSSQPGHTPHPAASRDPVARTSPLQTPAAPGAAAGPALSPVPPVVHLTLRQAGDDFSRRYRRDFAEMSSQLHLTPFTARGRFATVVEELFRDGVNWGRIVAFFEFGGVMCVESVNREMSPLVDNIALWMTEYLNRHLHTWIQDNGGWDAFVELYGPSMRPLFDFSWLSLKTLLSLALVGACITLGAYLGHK

Compound | AUC [2] [µM·h] | Ratio [3] | EC50 [5] [nM] | Ki [6] [nM] | EC50 [7] [nM] | EC50 [8] [nM] | also measured
O=C(NS(=O)(=O)c1ccc(NCCSc2ccccc2)c([N+](=O)[O-])c1)c1ccc(N2CCN(Cc3ccccc3-c3ccc(Cl)cc3)CC2)cc1 | 10.4 | 0.32 | 33000 | < 1 | – | – | bioavailability [1]: 28%; Cmax [4]: 1150 nM
CN(C)CC[C@H](CSc1ccccc1)Nc1ccc(S(=O)(=O)NC(=O)c2ccc(N3CCN(CC4=C(c5ccc(Cl)cc5)CCCCC4)CC3)cc2)cc1[N+](=O)[O-] | – | – | 51.9 | < 1 | < 1 | 5 | –
CN(C)CC[C@H](CSc1ccccc1)Nc1ccc(S(=O)(=O)NC(=O)c2ccc(N3CCN(CC4=C(c5ccc(Cl)cc5)CCOC4)CC3)cc2)cc1[N+](=O)[O-] | – | – | 266 | 2.4 | 33 | 55 | –
CN(C)CC[C@H](CSc1ccccc1)Nc1ccc(S(=O)(=O)NC(=O)c2ccc(N3CCN(CC4=C(c5ccc(Cl)cc5)CCC(C)(C)C4)CC3)cc2)cc1[N+](=O)[O-] | – | – | 98 | < 1 | 0.6 | 0.9 | –
O=C(NS(=O)(=O)c1ccc(N[C@H](CCN2CCOCC2)CSc2ccccc2)c([N+](=O)[O-])c1)c1ccc(N2CCN(Cc3ccccc3-c3ccc(Cl)cc3)CC2)cc1 | 1.16 | 1.9 | 610 | < 1 | – | – | bioavailability [1]: 16%; Cmax [4]: 200 nM
CN(C)CC[C@H](CSc1ccccc1)Nc1ccc(S(=O)(=O)NC(=O)c2ccc(N3CCN(Cc4ccccc4-c4ccc(Cl)cc4)CC3)cc2)cc1C#N | 2.19 | 1.1 | 1930 | < 1 | 49 | 225 | –
CN(C)CC[C@H](CSc1ccccc1)Nc1ccc(S(=O)(=O)NC(=O)c2ccc(N3CCN(Cc4ccccc4-c4ccc(Cl)cc4)CC3)cc2)cc1OC(F)(F)F | – | – | 5080 | < 1 | 230 | 805 | –
CN(C)CC[C@H](CSc1ccccc1)Nc1ccc(S(=O)(=O)NC(=O)c2ccc(N3CCN(CC4=C(c5ccc(Cl)cc5)CCCC4)CC3)cc2)cc1[N+](=O)[O-] | 0.65 | 25.3 | 25.7 | < 1 | 11 | 29 | –
CN(C)CC[C@H](CSc1ccccc1)Nc1ccc(S(=O)(=O)NC(=O)c2ccc(N3CCN(Cc4ccccc4-c4ccc(Cl)cc4)CC3)cc2)cc1C(F)(F)F | 4.41 | 1.8 | 2460 | < 1 | 42 | 122 | bioavailability [1]: 24%; Cmax [4]: 370 nM
CN(C)CC[C@H](CSc1ccccc1)Nc1ccc(S(=O)(=O)NC(=O)c2ccc(N3CCN(Cc4ccccc4-c4ccc(Cl)cc4)CC3)cc2)cc1[N+](=O)[O-] [ABT 737] | 0.28 | – | 87 | – | 7.7 | 30 | bioavailability [1]: 6%
CN(C)CC[C@H](CSc1ccccc1)Nc1ccc(S(=O)(=O)NC(=O)c2ccc(N3CCN(Cc4ccccc4-c4ccc(Cl)cc4)CC3)cc2)cc1C(=O)C(F)(F)F | 1.25 | 0.62 | 2010 | < 1 | 55 | 329 | –
O=C(NS(=O)(=O)c1ccc(N[C@H](CCN2CCOCC2)CSc2ccccc2)c(S(=O)(=O)C(F)(F)F)c1)c1ccc(N2CCN(CC3=C(c4ccc(Cl)cc4)CCCC3)CC2)cc1 | 3.87 | 65.7 | 58.9 | < 1 | 1.1 | 0.7 | AUC [9]: 3.8 µM·h; AUC [10]: 25.2 µM·h; AUC [11]: 1.9 µM·h
CN(C)CC[C@H](CSc1ccccc1)Nc1ccc(S(=O)(=O)NC(=O)c2ccc(N3CCN(Cc4ccccc4-c4ccc(Cl)cc4)CC3)cc2)cc1S(=O)(=O)C(F)(F)F | 0.83 | 21 | 39.4 | < 1 | 4.7 | 12 | –
Cc1cc(S(=O)(=O)NC(=O)c2ccc(N3CCN(Cc4ccccc4-c4ccc(Cl)cc4)CC3)cc2)ccc1N[C@H](CCN(C)C)CSc1ccccc1 | – | – | 28800 | < 1 | 673 | – | –
CC1(C)CCC(c2ccc(Cl)cc2)=C(CN2CCN(c3ccc(C(=O)NS(=O)(=O)c4ccc(N[C@H](CCN5CCOCC5)CSc5ccccc5)c(S(=O)(=O)C(F)(F)F)c4)cc3)CC2)C1 [NAVITOCLAX] | 6.26 | – | 86.7 | – | 5.9 | 4.2 | bioavailability [12]: 20%; AUC [9]: 27.8 µM·h; bioavailability [1]: 20%; half-life [13]: 4 h; half-life [14]: 4 h; bioavailability [15]: 20%; half-life [16]: 4 h; AUC [10]: 56.7 µM·h; half-life [17]: 4 h; bioavailability [18]: 20%; AUC [11]: 6.61 µM·h; inhibition in vivo at 100 mg/kg (NCI-H1963 (Homo sapiens)): 100%; bioavailability [19]: 20%
CN(C)CC[C@H](CSc1ccccc1)Nc1ccc(S(=O)(=O)NC(=O)c2ccc(N3CCN(CC4=C(c5ccc(Cl)cc5)CCC4)CC3)cc2)cc1[N+](=O)[O-] | – | – | 691 | < 1 | 51 | 143 | –
CN(C)CC[C@H](CSc1ccccc1)Nc1ccc(S(=O)(=O)NC(=O)c2ccc(N3CCN(Cc4ccccc4-c4ccc(Cl)cc4)CC3)cc2)cc1 | – | – | 78700 | < 1 | 2700 | 15000 | –
CN(C)CC[C@H](CSc1ccccc1)Nc1ccc(S(=O)(=O)NC(=O)c2ccc(N3CCN(Cc4ccccc4-c4ccc(Cl)cc4)CC3)cc2)cc1S(C)(=O)=O | – | – | 3490 | < 1 | 170 | 415 | –
CN(C)CC[C@H](CSc1ccccc1)Nc1ccc(S(=O)(=O)NC(=O)c2ccc(N3CCN(C/C4=C(\c5ccc(Cl)cc5)CCCCCC4)CC3)cc2)cc1[N+](=O)[O-] | – | – | 200 | < 1 | 39 | 21 | –
